Screening data from PubChem BioAssay.
G6PDH counter – counter-screen for G6PDH assay hits: L. mesenteroides G6PDH inhibition. Purified L. mesenteroides G6PDH, diaphorase/resazurin coupled fluorescence, 45 min. inhibition, % at 5 µM. 0.12% of 200,000 active; in the data active = inhibition above about 50%
HKDC1 inhibitor – inhibitors of human hexokinase HKDC1; Q2TB90; recombinant HKDC1, G6PDH/diaphorase resazurin coupled fluorescence; inhibition, % at 20 µM; 0.16% of 340,000 active;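 active = inhibition above about 35% when tested at 20 µM, limit read from the data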;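 note: plate controls were DMSO wells with enzyme for no effect and DMSO wells lacking enzyme for full effect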
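Assay system: in-house recombinant HK5 (HKDC1) enzyme. Input: HKDC1 at 5 µg/mL. Medium: Tris pH 8.0 buffer with MgCl2, Tween-20, BSA, BME. Dosing: single 20 µM dose. Schedule: 90 min reaction incubation at room temperature, dark. Signal: resazurin-to-resorufin fluorescence via G6PDH and diaphorase coupling, 525/613 nm. Controls: DMSO-enzyme wells negative, buffer-substituted wells positive.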
Diaphorase act – diaphorase activation or chemical reduction counter-screen; 0.005% of 190,000 active; Diaphorase/resazurin coupled assay, resorufin fluorescence, 16 min; stronger effect = higher value; 1 = vehicle wells, 0 = NADH-free wells; activation factor at 20 µM;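 active = diaphorase activity raised at least twofold by the compound at 20 µM; inactive = activation factor below 2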
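Measured by – red resorufin fluorescence at 544/590 nm excitation/emission · Test system – Clostridium kluyveri diaphorase, purified enzyme · Incubation – reaction time 16 min, room temperature · Buffer or medium – 50 mM HEPES pH 7.4 with 4.542 mM MgCl2, 0.005% Tween 20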
PfGluPho inh – PfG6PD (Plasmodium falciparum) enzyme inhibition | PfGluPho enzyme, NADPH resazurin-diaphorase fluorescence | inhibition, % at 20 µM | 0.78% of 350,000 active;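 active = inhibition reaching at least a set limit at 20 µM in the primary screen, cut at about 59% in these data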;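 note: 0% = DMSO wells with substrate and 100% = DMSO wells lacking glucose-6-phosphate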
Diaphorase inh – diaphorase inhibition or chemical oxidation counter-screen; AID 1217; diaphorase resazurin-to-resorufin fluorescence, NADH, 16 min; bacterial (C. kluyveri) enzyme, not human; 0.69% of 190,000 active; inhibition, % at 20 µM;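 active = primary screen inhibition at 20 µM above a set limit, cut at about 50% in these data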;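 note: plate controls were DMSO with full reaction for no effect and wells lacking NADH for full effect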
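material = Clostridium kluyveri diaphorase enzyme | amount = 0.14 U/mL diaphorase, enzyme working solution | schedule = incubation 16 min, room temperature | detection = fluorescence of resorufin formed from resazurin, Ex 544/Em 590 nm | benchmarks = positive control minus NADH, DMSO neutral control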
PfGluPho conf – confirmation of Plasmodium falciparum G6PD inhibitors. AID 504753. 34% of 2,400 active. recombinant PfGluPho, NADPH-diaphorase-resazurin fluorescence. inhibition, % at 20 µM. shares compounds with PfGluPho inh;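 active = inhibition of at least 50% at 20 µM in any single replicate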;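 note: 0% = DMSO with substrate and 100% = DMSO lacking glucose-6-phosphate substrate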
Diaphorase 10uM – counter-screen for P. falciparum G6PD inhibitors: diaphorase inhibitors, oxidizers | shares compounds with PfGluPho inh | diaphorase-coupled resazurin reduction, fluorescence, NADPH 10 uM | inhibition, % at 20 µM | 39% of 820 active;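 active = average inhibition reaching 50% or more with the compound at 20 µM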;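 note: resorufin red fluorescence formed as diaphorase reduces resazurin using NADPH; 0% = DMSO with enzyme and 100% = DMSO without enzyme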
Diaph ctr 30uM – diaphorase inhibition or oxidation at 30 uM NADPH. shares compounds with PfGluPho inh. Diaphorase/resazurin coupled assay, resorufin fluorescence. inhibition, % at 20 µM. 29% of 820 active. AID 504863;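 active = inhibition averaging 50% or more, tested at 20 µM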;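 note: 0% = DMSO with enzyme and 100% = DMSO wells lacking diaphorase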
Active calls of the source: *; · = no result given. In the library only some 1.3% were active in any assay of this set; here they are far more common.

SMILES	G6PDH counter	HKDC1 inhibitor	Diaphorase act	PfGluPho inh	Diaphorase inh	PfGluPho conf	others
CCOC(=O)C1=C(C)NC(C)=C(C(=O)OC)C1c1cccc([N+](=O)[O-])c1 (centres undefined)	4	3	0.9	13	14	·
CC(=O)c1cccc(NC(=O)CNC(=O)Cc2ccccc2)c1	·	0	·	6	·	·
CN(CC(=O)NCCc1ccc(F)cc1)Cc1ccc(Br)cc1	·	-1	·	14	·	·
COc1ccc(/C=N/Nc2nnc(C)n2N)cc1OC	6	5	0.9	61*	7	7
COc1ccccc1C(=O)C1CCCN(C(=O)c2ccccc2C(C)=O)C1 (centres undefined)	·	-5	·	-6	·	·
CCOC(=O)Cc1nnc(NC(=O)COc2ccc(C)cc2)s1	7	-3	0.9	-7	13	·
COc1ccc(-c2cn3c4c(sc3n2)CCCC4)cc1	6	4	0.8	93*	15	45
O=C(CSc1ccc(-c2ccccn2)nn1)c1ccccc1	2	-11	1	1	-1	·
Nc1cc2nc[nH]c2cc1N	10	7	0.4	60*	61*	-10
Cc1cccc(C2NC(=O)c3c(sc(C)c3C)N2)c1O (centres undefined)	4	-5	0.9	14	15	·
CCN(CC)C(=O)CSc1nc(-c2cccs2)cc(-c2cccs2)c1C#N	-2	4	0.9	70*	6	15
S=c1[nH]c2ccccc2n2c(=S)[nH]nc12	·	0	·	9	·	·
Cc1ccc(S(=O)(=O)NC(=O)Nc2ccc(N(C)C)cc2)cc1	·	9	·	73*	·	21
O=C(N/N=C\C=C\c1ccc([N+](=O)[O-])o1)c1cccs1	·	9	·	32	·	·
CCC(C)Nc1cc(C)c(C#N)c2nc3ccccc3n12 (centres undefined)	·	3	·	-22	·	·
COc1ccc(OC)c(/C=N/NC(=O)CCc2ccc(O)c(O)c2)c1	24	-12	0.5	19	49	·
COc1ccc(N(CCCN2C(=O)c3cccc4cccc(c34)C2=O)C(=O)c2ccncc2)cc1	0	14	0.6	14	38	·
OCc1ccccc1SSc1ccccc1CO	·	-1	·	67*	·	54*	Diaphorase 10uM=-19;Diaph ctr 30uM=14
O=C(CN(Cc1ccco1)C(=O)c1ccccc1)Nc1ccc(Cl)c(Cl)c1	-1	4	0.7	62*	26	18
O=C(COC(=O)c1cccc(S(=O)(=O)N2CCCC2)c1)Nc1ccccc1Cl	·	0	·	-2	·	·
CC(=O)Nc1ccc(S(=O)(=O)NC2CC(=O)N(c3ccc(C)c(C)c3)C2)cc1 (centres undefined)	·	-1	·	-1	·	·
Cc1ccc(NC(=S)Nc2cccc3cnccc23)cc1	32	8	0.5	57	49	·
COc1ccc(CNC(=O)C2CCCN(S(=O)(=O)c3ccc4c(c3)C(C)(C)C(=O)N4C)C2)cc1 (centres undefined)	·	-3	·	8	·	·
CCOC(=O)c1cnc2ccc(Br)cc2c1NCCO	-22	-10	0.8	65*	20	16
COc1ccc(-c2cn3c(C)c(C(=O)Nc4ccncc4)sc3n2)cc1	0	-3	1.2	65*	-17	19
SMILES	G6PDH counter	HKDC1 inhibitor	Diaphorase act	PfGluPho inh	Diaphorase inh	PfGluPho conf	others
O=C(Nc1ccc2c(c1)CCC2)c1cc2ccccc2o1	7	5	0.9	88*	14	5
Cc1ccc(S(=O)(=O)N(CCCc2c(C)nc(N)[nH]c2=O)Cc2ccc([N+](=O)[O-])cc2)cc1	·	·	·	62*	·	25
Oc1ccc(N2CCN(c3ccnc4cc(Cl)ccc34)CC2)cc1	·	3	·	66*	·	-5
Cc1ccc(OCCn2cc(/C=C3\C(=O)NN(c4ccccc4)C3=O)c3ccccc32)cc1	17	8	0.8	65*	16	33
CCN=c1scc(C)n1/N=C/c1ccc(O)c(O)c1O	36	18	0.2	80*	79*	72*	Diaphorase 10uM=25;Diaph ctr 30uM=37
Cc1ccc(NC2Sc3ccccc3NC2=O)cc1Cl (centres undefined)	·	-5	·	82*	·	-6
CCCC(=O)Nc1ccc(C(=O)COC(=O)C2CC2C)cc1 (centres undefined)	·	-4	·	4	·	·
COc1ccc(S(=O)(=O)N2CCOCC2)cc1NC(=O)c1ccc(OC(F)F)cc1	·	-1	·	1	·	·
Cc1cc(C)c2c(=O)n(CC(=O)Nc3ccc(Br)c(C)c3)sc2n1	·	6	·	112*	·	80*	Diaphorase 10uM=-7;Diaph ctr 30uM=-14
Cc1cc(N)c2cc(NC(=O)/C=C/c3ccccc3Cl)ccc2n1	·	14	·	60*	·	1
Cc1c(C(=O)NNC(=O)c2csc(N3CCOCC3)n2)cccc1[N+](=O)[O-]	·	-3	·	3	·	·
CCCNC(=O)CN(C)CC(=O)Nc1ccccc1C#N	0	-8	0.9	16	7	·
O=c1c2ccccc2ncn1-c1ccc(Cl)cc1	·	-3	·	-13	·	·
Cc1ccc(-n2sc3ccccc3c2=O)cc1	-9	15	0.9	115*	12	101*	Diaphorase 10uM=-23;Diaph ctr 30uM=-23
Cc1ccc(N(O)C(C)(C)C)cc1	·	2	·	72*	·	8
Cc1ccc(-n2c(N)c(C(=O)N3CCN(C)CC3)sc2=S)cc1	-18	-15	0.9	79*	9	70*	Diaphorase 10uM=6;Diaph ctr 30uM=8
COc1ccc(CNC(=O)COC(=O)CN2C(=O)C3CCCCC3C2=O)cc1 (centres undefined)	·	·	·	-5	·	·
COc1ccc(OCCOC(=O)CNC(=O)c2ccc(Cl)cc2Cl)cc1	·	-1	·	-13	·	·
O=C(O)c1c2c(nc3ccccc13)/C(=C/c1ccc(OC(F)F)cc1)CCC2	·	8	·	-19	·	·
Cc1ccc(C(=O)Nc2ncc([N+](=O)[O-])s2)cc1	·	10	·	99*	·	85*	Diaphorase 10uM=76*;Diaph ctr 30uM=63*
CC(=O)c1cccc(NC(=O)c2cnn(-c3ccccc3)c2C)c1	·	6	·	75*	·	51*	Diaphorase 10uM=41;Diaph ctr 30uM=35
Clc1ccc(OCCSc2nnnn2C2CCCCC2)cc1	16	6	0.8	0	18	·
O=C(Nc1nnc(S(=O)(=O)N2CCCC2)s1)c1cccc([N+](=O)[O-])c1	·	6	·	97*	·	77*	Diaphorase 10uM=50*;Diaph ctr 30uM=49
Cc1nnc(N/N=C\c2ccc(-c3cccc(C(=O)O)c3)o2)n1N	7	3	1	71*	4	52*	Diaphorase 10uM=25;Diaph ctr 30uM=18
Cc1cc(-n2c(SCc3ccccc3F)nc3n[nH]c(C)c3c2=N)ccc1Cl	-2	-4	0.9	18	6	·
COc1ccc(C)cc1Nc1n[n+](-c2ccccc2)c(-c2c(Cl)cccc2Cl)s1	·	3	·	73*	·	40
